According to article PMC2606940 (The Journal of General Physiology, 2009):

Target: T1, CLC-0 E166A mutant (Torpedo marmorata, UniProt P21564, C212S/E166A)
T1 sequence (P21564 1-805 E166A/C212S): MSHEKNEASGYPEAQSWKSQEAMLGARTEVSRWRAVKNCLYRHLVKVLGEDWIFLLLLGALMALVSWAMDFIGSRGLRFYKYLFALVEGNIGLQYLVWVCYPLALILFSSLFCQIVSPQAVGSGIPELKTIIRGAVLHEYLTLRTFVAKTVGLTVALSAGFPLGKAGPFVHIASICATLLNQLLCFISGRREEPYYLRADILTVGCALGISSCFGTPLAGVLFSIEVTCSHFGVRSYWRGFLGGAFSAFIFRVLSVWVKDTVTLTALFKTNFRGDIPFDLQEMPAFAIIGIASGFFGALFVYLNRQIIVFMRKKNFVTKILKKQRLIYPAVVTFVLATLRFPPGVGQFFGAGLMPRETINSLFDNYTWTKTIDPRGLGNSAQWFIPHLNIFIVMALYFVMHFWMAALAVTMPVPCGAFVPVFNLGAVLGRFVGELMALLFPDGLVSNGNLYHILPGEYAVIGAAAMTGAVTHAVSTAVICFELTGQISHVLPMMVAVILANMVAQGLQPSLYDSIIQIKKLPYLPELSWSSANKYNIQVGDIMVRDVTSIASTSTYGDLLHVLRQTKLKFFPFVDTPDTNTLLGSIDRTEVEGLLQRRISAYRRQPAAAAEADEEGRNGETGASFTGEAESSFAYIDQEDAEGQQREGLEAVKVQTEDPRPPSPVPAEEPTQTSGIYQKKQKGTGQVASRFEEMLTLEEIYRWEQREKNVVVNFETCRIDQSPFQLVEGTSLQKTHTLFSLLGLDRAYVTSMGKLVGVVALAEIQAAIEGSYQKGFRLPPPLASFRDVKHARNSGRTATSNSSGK
Assay: Single-channel recordings, channels expressed in Xenopus oocytes
Assay type: cell-based
Conditions: 0.1 mM CPA cytoplasmic side; −100 mV
Outline: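 Single channels were expressed in Xenopus oocytes from cRNA made from a pBluescript construct. Currents were recorded at −100 mV with cytoplasmic CPA at 100 μM, filtered at 200 Hz (four-pole Bessel) and digitized at 1 kHz. Average dwell time of nonconducting events was analysed from the single-channel traces.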

O=C(O)COc1ccc(Cl)cc1 [CPA, p-chlorophenoxy acetate]
averaged time of nonconducting (blocked) events: ~55 ms
